The record followed here is the array DNA melting data of Ke et al. (doi:10.1101/2024.01.08.574731).

Series [1] is described as follows: folding enthalpy; higher = less favourable; fluorescence melt of hairpins on a sequencing array, two-state fit. The note with it: sodium 0.088 M. The method in brief: (§1)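 To match UV melts, fitted temperatures were raised by 9.35 °C. These fits were bootstrapped two-state models that gave melting temperature and folding enthalpy, combined by inverse variance over four replicates. The input was normalised Cy3 fluorescence of library hairpins with annealed Cy3 and quencher oligos on a sequenced MiSeq flow cell, imaged in 50 mM Na-HEPES pH 8.0, 25 mM NaCl in 2.5 °C steps up to 60 °C.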

Series [2] is described as follows: melting temperature; fluorescence melt of hairpins on a sequencing array, two-state fit, raised by 9.35 °C to match UV melts. As to conditions: sodium 0.088 M. In a few lines: as §1

On to GATGGGGGAAACTCCGTC ((.((.(....).)).)), for which the folding enthalpy in series [1] was -20.2 kcal/mol. Besides, in series [2], the Tm came out at 38 °C.

Take GATGGTGGAAACATCATC ((((.((....)).)))): the folding enthalpy in series [1] was -28.1 kcal/mol. For the same sequence, in series [2], the Tm was determined as 46.1 °C.

Take GATGGTGGAAACATCGTC ((.(.((....)).).)): in series [1], the folding enthalpy is -22 kcal/mol. Further, in series [2], the Tm amounted to 47.8 °C.

For GATGTACGAAAGTAAATC (((.(((....))).))), the folding enthalpy in series [1] is -23.9 kcal/mol. For the same sequence, the Tm in series [2] came to 35.5 °C.

For the sequence GATGTACGAAAGTATATC (((.(((....))).))), the folding enthalpy in series [1] was -30.7 kcal/mol. The Tm in series [2] was 45.9 °C.

Turning to GATGTAGCGAAAGCTATC (((..(((....)))))), the folding enthalpy in series [1] is -12 kcal/mol. The Tm in series [2] came to 31.4 °C.

With GATGTAGGAAACTACGTC ((.((((....)))).)), in series [1], the folding enthalpy was -23.4 kcal/mol. The Tm in series [2] is 44.8 °C.

Take GATGTCACGAAAGTGATC (((..(((....)))))): the folding enthalpy in series [1] was -11.8 kcal/mol. Also, the Tm in series [2] amounted to 28.4 °C.

For the sequence GATGTCCGAAAGGAGATC (((.(((....))).))), in series [1], the folding enthalpy was -28.9 kcal/mol. The Tm in series [2] amounted to 50.3 °C.

Take GATGTGGGAAACTGCATC ((((..(....)..)))): the folding enthalpy in series [1] was -27.1 kcal/mol. The Tm in series [2] came out at 36.1 °C.

For GATGTTGAAAAACATC ((((((....)))))), the folding enthalpy in series [1] was -35.7 kcal/mol. Also, the Tm in series [2] came to 51.6 °C.

For the sequence GATGTTGGAAACAACGTC ((.((((....)))).)), in series [1], the folding enthalpy is -26.4 kcal/mol. In series [2], the Tm was 49 °C.

GATGTTGGAAACGACATC (((((.(....).))))): the folding enthalpy in series [1] is -33.6 kcal/mol. Further, the Tm in series [2] worked out at 47.2 °C.

GATTAACGAAAGTTGATC (((.(((....))).))): in series [1], the folding enthalpy was -35.2 kcal/mol. The Tm in series [2] was found to be 44 °C.

GATTACCGAAAGGTATC (((.(((....)))))): the folding enthalpy in series [1] is -14.4 kcal/mol. The Tm in series [2] turned out to be 36.1 °C.

GATTACGGAAACGCAATC ((((.((....)).)))): in series [1], the folding enthalpy was -27.6 kcal/mol. Besides, the Tm in series [2] was found to be 37.4 °C.

With GATTACGGAAACGTAGTC ((.((((....)))).)), the folding enthalpy in series [1] is -25 kcal/mol. In series [2], the Tm is 38 °C.

Turning to GATTACGGAAACGTGATC (((.(((....))).))), the folding enthalpy in series [1] was -37.1 kcal/mol. Moreover, the Tm in series [2] worked out at 45.9 °C.

GATTAGCCGAAAGGCATC (((..(((....)))))): the folding enthalpy in series [1] is -7.43 kcal/mol. Moreover, in series [2], the Tm came out at 28.5 °C.

As for GATTAGCGAAAGCTATC (((.(((....)))))), in series [1], the folding enthalpy is -12.5 kcal/mol. Also, in series [2], the Tm was 34.7 °C.

In the case of GATTAGCGAAAGCTCATC (((.(((....))).))), in series [1], the folding enthalpy was -19.1 kcal/mol. In series [2], the Tm was 38.7 °C.

GATTAGGGAAACCCAATC ((((.((....)).)))): in series [1], the folding enthalpy is -22.4 kcal/mol. In series [2], the Tm turned out to be 31.3 °C.

On to GATTAGGGAAACCTGATC (((.(((....))).))), for which the folding enthalpy in series [1] was -24.1 kcal/mol. In addition, the Tm in series [2] stood at 38 °C.

Turning to GATTCACGAAAGTGTATC (((.(((....))).))), the folding enthalpy in series [1] is -25.9 kcal/mol. In addition, in series [2], the Tm was 42.7 °C.

In the case of GATTCAGGAAACTGAGTC ((.((((....)))).)), in series [1], the folding enthalpy was -31.1 kcal/mol. In addition, the Tm in series [2] worked out at 38.5 °C.

On to GATTCCCGAAAGGGATC (((.(((....)))))), for which the folding enthalpy in series [1] is -13.1 kcal/mol. For the same sequence, in series [2], the Tm is 47.3 °C.

For the sequence GATTCCGAAAGGAACATC ((((((....)))..))), the folding enthalpy in series [1] is -12 kcal/mol. The Tm in series [2] is 25.2 °C.

With GATTCCGAAAGGATAATC ((((((....)))..))), the folding enthalpy in series [1] is -15.5 kcal/mol. Besides, the Tm in series [2] came to 31.8 °C.

With GATTCCGGAAACGGGATC (((.(((....))).))), the folding enthalpy in series [1] was -43 kcal/mol. In series [2], the Tm came out at 51.2 °C.

As for GATTCGCGAAAGCGTATC (((.(((....))).))), the folding enthalpy in series [1] was -20.6 kcal/mol. The Tm in series [2] came out at 48.8 °C.

GATTGACGAAAGTCATC (((.(((....)))))): the folding enthalpy in series [1] is -12.7 kcal/mol. For the same sequence, in series [2], the Tm is 38.9 °C.

In the case of GATTGAGGAAACTCAACC (.(((((....))))).), in series [1], the folding enthalpy was -17.1 kcal/mol. Moreover, the Tm in series [2] came to 31.3 °C.

On to GATTGCCGAAAGGCCATC (((.(((....))).))), for which, in series [1], the folding enthalpy is -16.6 kcal/mol. In addition, the Tm in series [2] was determined as 40.9 °C.

On to GATTGCGAAAGCAAAATC ((((((....)))..))), for which the folding enthalpy in series [1] was -13.1 kcal/mol. The Tm in series [2] was determined as 35.3 °C.

In the case of GATTGCGAAAGCAGATC ((((((....))).))), the folding enthalpy in series [1] was -15.8 kcal/mol. Moreover, the Tm in series [2] turned out to be 42.9 °C.

On to GATTGCGAAAGCAGCATC ((((((....)))..))), for which the folding enthalpy in series [1] is -9.21 kcal/mol. Moreover, the Tm in series [2] came to 24.1 °C.

For the sequence GATTGCGAAAGCAGGATC ((((((....)))..))), the folding enthalpy in series [1] was -10.9 kcal/mol. In series [2], the Tm was found to be 30.1 °C.
